From ChEMBL document CHEMBL1795289, “5-alk(en)ylresorcinols as the major active components in wheat bran inhibit human colon cancer cell growth” (Bioorg Med Chem, 2011) come the findings set out here.

Holding throughout (assay type): functional, cell-based
One test concerns HCT-116. The test can be described thus: Growth inhibition of human HCT116 cells after 48 hrs by MTT assay. The following applies: HCT-116, 48 h. The method, boiled down: (§1)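 Cells seeded at 5000/well and left 24 h at 37 °C to attach. Samples in DMSO diluted into McCoy's 5A with 10% FBS, penicillin/streptomycin, amphotericin B and glutamine at 5, 10, 25, 37 and 50 µg/mL, 48 h, 37 °C. MTT 2.41 mmol/L for 3 h, formazan dissolved in DMSO, absorbance 595 nm. Reported as % cell growth, n = 8; IC50 by curve fitting.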

The next test relates to HT-29. Briefly: Growth inhibition of human HT-29 cells after 48 hrs by MTT assay. The following applies: HT-29, 48 h. The method, boiled down:
as §1
(Formazan colour is commonly taken as a measure of viable cells.)

The test system of a further test is BT-20. The test can be described thus: Growth inhibition of human BT20 cells.
For the next test, the system named is FM3A. The test can be described thus: Growth inhibition of mouse FM3A cells.
A further test deals with HeLa. Briefly: Growth inhibition of human HeLa cells.

pIC50: −log10 of the molar value. Values after ≈ are worked out from the molar mass of the structure shown.

In general, IC50 refers to the point on the concentration scale where inhibition reaches its midpoint. `CCCC/C=C\CCCCCCCCCCCCCc1cc(O)cc(O)c1` had an IC50 with HCT-116 of 17.6 mg/L (≈ 47.1 µM).

The molecule `CCCCCCCCCCCCCCCCCCCCCC(=O)Cc1cc(O)cc(O)c1` displayed an IC50 in the test with HCT-116 of over 50 mg/L.

As to `CCCCCCCCCCCCCCCCCCCC(=O)Cc1cc(O)cc(O)c1`, in the test with HCT-116, the IC50 is 16.6 mg/L (≈ 39.7 µM).

In the case of `CC/C=C\C/C=C\C/C=C\CCCCCCCCCc1cc(O)cc(O)c1`, the IC50 with HCT-116 is 20 mg/L (≈ 54.1 µM); with HT-29, 39.5 mg/L (≈ 107 µM).

In the case of `CCCCCC/C=C\CCCCCCCCCCCc1cc(O)cc(O)c1`, the IC50 was found to be 11.6 mg/L (≈ 30.9 µM) in the test on HCT-116 and 30.4 mg/L (≈ 81.2 µM) with HT-29.

With `CCCC/C=C\CCCCCCCCCCCc1cc(O)cc(O)c1`, the IC50 with HCT-116 came out at 20 mg/L (≈ 57.8 µM); in the test with HT-29, 35.6 mg/L (≈ 103 µM).

For `CCCCCCCCCCCCCCCCCCCCCCCCCc1cc(O)cc(O)c1`, the IC50 with HCT-116 and with HT-29 was over 50 mg/L each time.

For the molecule `CCCCCCCCCCCCCCCCCc1cc(O)cc(O)c1`, the IC50 in the test on HCT-116 turned out to be 18.9 mg/L (≈ 54.3 µM); with HT-29 it was 31.1 mg/L (≈ 89.4 µM).

Consider `CCCCCCCCCCCCCCCCCCCCCc1cc(O)cc(O)c1`, for which the IC50 with HCT-116 and in the test on HT-29 was over 50 mg/L in each case.

Take `CCCC/C=C\CCCCCCCCCCCCCCCc1cc(O)cc(O)c1`: the IC50 with HCT-116 came to 22.3 mg/L (≈ 55.3 µM); in the test on HT-29, 46.9 mg/L (≈ 116 µM).

As for `CCCCCCCCCCCCCCCCCCCCCCCc1cc(O)cc(O)c1`, the IC50 in the test on HCT-116 and in the test with HT-29 was over 50 mg/L in each case.

Broadly, the pIC50 is −log10 of the IC50, conventionally taken in molar units. Low readings indicate a high IC50, high ones a low IC50. In the case of `CCCCCCCCCCCCCCCc1cc(O)cc(O)c1` [CARDOL], the values for the IC50 with BT-20 and in the test with HeLa were 6.25 mg/L (≈ 19.5 µM) and 4.02 mg/L (≈ 12.5 µM), respectively. The molecule further gave a pIC50 in the test on FM3A of 5.55.

Turning to `CCCCC/C=C\C/C=C\CCCCCCCCCc1cc(O)cc(O)c1`, the IC50 in the test with HCT-116 worked out at 27.1 mg/L (≈ 72.6 µM); in the test with HT-29 it was 48.3 mg/L (≈ 130 µM).

Consider `CCCCCCCCCCCCCCCCCCCc1cc(O)cc(O)c1`, for which the IC50 in the test on HCT-116 was 36.2 mg/L (≈ 96.1 µM); with HT-29, over 50 mg/L.
